1 compound from ChEMBL document CHEMBL4371052, “Diarylcarbonates are a new class of deubiquitinating enzyme inhibitor” (Bioorg Med Chem Lett, 2019) can be followed below.

Each structure is given as a SMILES string. The source made the active and inactive calls. The rule behind the calls is not given here.

For data set [1], the target named is Pancreatic elastase (Sus scrofa) (UniProt P08419+P00772). The data set is described as follows: Inhibition of porcine pancreatic elastase. Format: protein assay.
For data set [2], the target named is Ubiquitin carboxyl-terminal hydrolase 7 (Homo sapiens) (UniProt Q93009). The data set is described as follows: Inhibition of USP7 in human MCF7 cells assessed as increase in p21 expression at 25 uM after 4 hrs by Western blot analysis. Format: cell-based. A digest of the protocol:
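MCF7 cells treated with compound for 4 h. Mdm2, p53 and p21 levels were determined by immunoblotting.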
For orientation: Immunoblotting shows a protein as a band on a membrane.

Data set [3] has the same target. Put plainly: Inhibition of USP7 in HEK293T cell lysates at 25 uM using HA-tagged vinyl-sulfone as substrate measured after 2 to 30 mins by Western blot analysis. Type of data set: subcellular. The following applies: Lysate. A digest of the protocol: (§1)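 HEK 293T lysate (1.5 mg/ml) given compound (25 μM) or DMSO at the same time as HA-Ub-VS (1.5 μM). Aliquots withdrawn over time were run on SDS-PAGE and immunoblotted for HA.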

Data set [4] has as its target Ubiquitin carboxyl-terminal hydrolase 9X (Homo sapiens) (UniProt Q93008). The data set is described as follows: Inhibition of USP9x in HEK293T cell lysates at 25 uM using HA-tagged vinyl-sulfone as substrate preincubated for 19 to 60 mins followed by substrate addition and measured after 19 to 25 mins by Western blot analysis. The following applies: Lysate. Type of data set: subcellular.

A further data set relates to MCF7. The data set is described as follows: Cytotoxicity against human MCF7 cells assessed as decrease in cell viability treated every 24 hrs measured after 72 hrs by alamar blue assay. Format: functional, cell-based. A digest of the protocol: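 MCF7 or B16/F10 cells dosed with compound every 24 h. Viable cells were quantified with Alamar Blue after 72 h.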
(In general: Alamar Blue is a resazurin reagent that responds to reducing activity.)

Data set [5] addresses Ubiquitin carboxyl-terminal hydrolase isozyme L1 (Homo sapiens) (UniProt P09936). The data set is described as follows: Inhibition of UCHL1 in HEK293T cell lysates at 25 uM using HA-tagged vinyl-sulfone as substrate measured after 2 to 30 mins by Western blot analysis. Format: subcellular. The following applies: Lysate. A digest of the protocol:
as §1

Data set [6] addresses Ubiquitin carboxyl-terminal hydrolase 7 (Homo sapiens) (UniProt Q93009). Put plainly: Inhibition of USP7 in human MCF7 cells assessed as increase in p53 expression after 4 to 48 hrs by Western blot analysis. Format: cell-based.
The target in data set [7] is T1, Ubiquitin carboxyl-terminal hydrolase 19 (Homo sapiens) (UniProt O94966).
T1 sequence (whole entry): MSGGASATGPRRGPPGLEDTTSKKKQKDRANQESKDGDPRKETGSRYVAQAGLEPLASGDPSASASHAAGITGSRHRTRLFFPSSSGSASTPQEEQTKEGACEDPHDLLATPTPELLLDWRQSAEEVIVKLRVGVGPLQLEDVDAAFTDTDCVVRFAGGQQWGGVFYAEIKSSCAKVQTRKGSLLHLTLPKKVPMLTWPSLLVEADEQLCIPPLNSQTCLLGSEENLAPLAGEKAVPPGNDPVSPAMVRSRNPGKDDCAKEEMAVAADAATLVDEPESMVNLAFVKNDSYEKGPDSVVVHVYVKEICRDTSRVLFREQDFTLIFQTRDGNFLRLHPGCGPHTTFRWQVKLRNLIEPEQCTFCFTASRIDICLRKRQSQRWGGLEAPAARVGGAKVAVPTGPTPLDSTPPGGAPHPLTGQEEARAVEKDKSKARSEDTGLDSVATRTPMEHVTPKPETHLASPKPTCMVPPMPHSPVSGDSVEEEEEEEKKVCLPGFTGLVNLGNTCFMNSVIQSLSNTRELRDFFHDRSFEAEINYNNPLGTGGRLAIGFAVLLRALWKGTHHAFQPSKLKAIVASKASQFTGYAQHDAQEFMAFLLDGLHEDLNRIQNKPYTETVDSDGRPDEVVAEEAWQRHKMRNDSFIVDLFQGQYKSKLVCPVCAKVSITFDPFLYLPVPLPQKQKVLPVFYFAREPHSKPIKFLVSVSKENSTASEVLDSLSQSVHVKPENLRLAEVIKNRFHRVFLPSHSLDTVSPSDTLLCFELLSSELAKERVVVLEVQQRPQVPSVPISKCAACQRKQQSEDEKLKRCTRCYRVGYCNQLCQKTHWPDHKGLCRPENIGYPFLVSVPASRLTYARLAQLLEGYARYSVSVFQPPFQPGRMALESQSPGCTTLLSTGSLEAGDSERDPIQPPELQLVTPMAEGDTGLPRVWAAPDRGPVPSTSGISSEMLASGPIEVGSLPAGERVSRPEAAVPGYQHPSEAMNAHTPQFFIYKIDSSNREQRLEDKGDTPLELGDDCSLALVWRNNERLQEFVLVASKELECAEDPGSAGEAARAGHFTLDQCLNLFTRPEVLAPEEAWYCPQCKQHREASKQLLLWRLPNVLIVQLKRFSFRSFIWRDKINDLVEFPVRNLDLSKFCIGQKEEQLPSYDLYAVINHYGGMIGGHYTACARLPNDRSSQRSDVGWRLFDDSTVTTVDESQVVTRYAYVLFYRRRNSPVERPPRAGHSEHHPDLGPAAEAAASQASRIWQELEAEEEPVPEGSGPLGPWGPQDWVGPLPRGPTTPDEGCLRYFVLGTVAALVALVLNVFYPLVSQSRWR
The data set is described as follows: Inhibition of USP19 in HEK293T cell lysates at 25 uM using HA-tagged vinyl-sulfone as substrate measured after 2 to 30 mins by Western blot analysis. Format: subcellular. The following applies: Lysate. An outline of the steps: as §1

The test system of the next data set is K562. The data set is described as follows: Cell cycle arrest in human K562 cells assessed as increase in accumulation at sub G1-phase after 24 hrs by propidium iodide staining based flow cytometry. Format: functional. A digest of the protocol: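 K562 cells exposed to compound for 24 h, then analysed for cell cycle by FACS. Sub-G1 cells were counted as apoptotic, with the G1 fraction reported separately.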

Data set [8] deals with Ubiquitin carboxyl-terminal hydrolase 9X (Homo sapiens) (UniProt Q93008). Put plainly: Inhibition of USP9x in human K562 cells assessed as decrease in Bcr-Abl expression at 50 uM measured after 2 hrs by Western blot analysis. Format: cell-based. An outline of the steps: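 K562 cells treated with 50 μM compound for 2 h. Lysates were sonicated in SDS, and Bcr-Abl was immunoblotted with anti-Abl antibody.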
Chain of Ubiquitin carboxyl-terminal hydrolase 9X (Homo sapiens) (Q93008 whole entry): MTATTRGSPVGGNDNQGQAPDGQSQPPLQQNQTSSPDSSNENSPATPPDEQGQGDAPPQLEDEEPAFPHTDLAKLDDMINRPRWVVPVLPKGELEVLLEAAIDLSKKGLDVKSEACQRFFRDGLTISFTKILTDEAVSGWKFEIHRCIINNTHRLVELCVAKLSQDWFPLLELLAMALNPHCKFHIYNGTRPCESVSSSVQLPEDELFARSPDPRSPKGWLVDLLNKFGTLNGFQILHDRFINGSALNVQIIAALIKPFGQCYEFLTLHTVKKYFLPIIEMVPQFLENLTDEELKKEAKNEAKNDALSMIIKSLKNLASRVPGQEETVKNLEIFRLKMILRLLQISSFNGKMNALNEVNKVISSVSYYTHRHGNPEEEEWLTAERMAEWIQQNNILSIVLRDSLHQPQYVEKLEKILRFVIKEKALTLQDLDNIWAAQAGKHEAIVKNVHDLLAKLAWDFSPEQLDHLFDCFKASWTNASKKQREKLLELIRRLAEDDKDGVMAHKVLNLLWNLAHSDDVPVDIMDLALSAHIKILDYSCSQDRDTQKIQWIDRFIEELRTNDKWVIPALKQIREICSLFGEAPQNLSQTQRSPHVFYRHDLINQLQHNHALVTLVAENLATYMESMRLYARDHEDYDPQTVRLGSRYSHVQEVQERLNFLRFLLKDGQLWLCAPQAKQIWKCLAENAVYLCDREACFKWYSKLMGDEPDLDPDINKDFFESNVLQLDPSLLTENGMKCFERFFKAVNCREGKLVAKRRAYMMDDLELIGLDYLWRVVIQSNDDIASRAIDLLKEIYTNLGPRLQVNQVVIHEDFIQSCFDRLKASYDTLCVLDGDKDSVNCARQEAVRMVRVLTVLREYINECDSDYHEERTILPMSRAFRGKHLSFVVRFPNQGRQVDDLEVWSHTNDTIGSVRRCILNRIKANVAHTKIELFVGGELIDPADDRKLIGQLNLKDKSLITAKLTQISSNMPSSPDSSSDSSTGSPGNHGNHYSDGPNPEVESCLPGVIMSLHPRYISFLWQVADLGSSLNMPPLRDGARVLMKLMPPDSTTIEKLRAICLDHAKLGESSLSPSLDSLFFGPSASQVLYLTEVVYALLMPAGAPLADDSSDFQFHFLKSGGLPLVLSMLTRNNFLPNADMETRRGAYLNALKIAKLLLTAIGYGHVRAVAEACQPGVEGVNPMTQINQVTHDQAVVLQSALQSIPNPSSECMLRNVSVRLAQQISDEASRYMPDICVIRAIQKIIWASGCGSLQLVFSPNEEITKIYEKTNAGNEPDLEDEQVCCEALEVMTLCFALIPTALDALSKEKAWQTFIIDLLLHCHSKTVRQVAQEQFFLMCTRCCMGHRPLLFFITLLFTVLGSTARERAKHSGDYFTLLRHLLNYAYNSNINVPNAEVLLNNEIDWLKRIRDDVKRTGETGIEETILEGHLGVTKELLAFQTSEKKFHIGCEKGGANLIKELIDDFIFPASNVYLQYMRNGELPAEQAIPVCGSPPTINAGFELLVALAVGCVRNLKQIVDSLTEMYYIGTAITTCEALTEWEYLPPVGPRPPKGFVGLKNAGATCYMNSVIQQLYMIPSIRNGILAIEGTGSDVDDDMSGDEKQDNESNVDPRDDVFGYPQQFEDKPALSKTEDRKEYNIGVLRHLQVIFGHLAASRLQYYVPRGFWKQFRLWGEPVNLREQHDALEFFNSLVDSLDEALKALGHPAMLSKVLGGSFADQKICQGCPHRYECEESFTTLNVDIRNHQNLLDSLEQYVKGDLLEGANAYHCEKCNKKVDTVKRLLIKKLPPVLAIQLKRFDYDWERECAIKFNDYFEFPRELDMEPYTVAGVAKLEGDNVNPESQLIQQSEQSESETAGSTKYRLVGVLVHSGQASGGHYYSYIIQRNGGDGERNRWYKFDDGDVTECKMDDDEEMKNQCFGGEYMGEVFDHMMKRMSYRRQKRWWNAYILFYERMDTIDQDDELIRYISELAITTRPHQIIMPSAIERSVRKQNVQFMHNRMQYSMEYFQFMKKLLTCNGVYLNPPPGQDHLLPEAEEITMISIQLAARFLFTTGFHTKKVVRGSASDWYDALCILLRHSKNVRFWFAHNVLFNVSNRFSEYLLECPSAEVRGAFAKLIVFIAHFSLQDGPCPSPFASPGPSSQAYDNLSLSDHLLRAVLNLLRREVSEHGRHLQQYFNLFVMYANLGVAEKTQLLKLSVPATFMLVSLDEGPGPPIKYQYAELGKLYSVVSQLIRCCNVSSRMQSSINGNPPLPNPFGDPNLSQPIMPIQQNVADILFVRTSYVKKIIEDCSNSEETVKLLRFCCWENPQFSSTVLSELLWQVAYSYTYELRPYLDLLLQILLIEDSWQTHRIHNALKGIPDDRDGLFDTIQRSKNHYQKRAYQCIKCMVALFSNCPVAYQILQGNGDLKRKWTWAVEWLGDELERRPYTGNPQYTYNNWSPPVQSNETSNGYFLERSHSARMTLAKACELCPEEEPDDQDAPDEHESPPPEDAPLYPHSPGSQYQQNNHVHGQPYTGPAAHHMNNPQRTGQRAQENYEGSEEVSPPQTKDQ

For data set [9], the target named is T2, Ubiquitin carboxyl-terminal hydrolase isozyme L3 (Homo sapiens) (UniProt P15374).
T2 sequence (whole entry): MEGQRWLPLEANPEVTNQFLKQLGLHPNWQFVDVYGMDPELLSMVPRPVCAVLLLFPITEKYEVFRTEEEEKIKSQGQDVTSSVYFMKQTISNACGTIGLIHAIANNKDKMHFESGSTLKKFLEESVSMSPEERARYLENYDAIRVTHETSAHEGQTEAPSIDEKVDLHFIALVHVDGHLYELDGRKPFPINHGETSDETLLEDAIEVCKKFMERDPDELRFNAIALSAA
Put plainly: Inhibition of UCHL3 in HEK293T cell lysates at 25 uM using HA-tagged vinyl-sulfone as substrate preincubated for 19 to 60 mins followed by substrate addition and measured after 19 to 25 mins by Western blot analysis. Format: subcellular. The following applies: Lysate.

In data set [10] the target is Ubiquitin carboxyl-terminal hydrolase 17-like protein 24 (Homo sapiens) (UniProt Q0WX57). The data set is described as follows: Inhibition of USP17 in HEK293T cell lysates at 25 uM using HA-tagged vinyl-sulfone as substrate preincubated for 19 to 60 mins followed by substrate addition and measured after 19 to 25 mins by Western blot analysis. Type of data set: subcellular. The following applies: Lysate.
Chain of Ubiquitin carboxyl-terminal hydrolase 17-like protein 24 (Homo sapiens) (Q0WX57 whole entry): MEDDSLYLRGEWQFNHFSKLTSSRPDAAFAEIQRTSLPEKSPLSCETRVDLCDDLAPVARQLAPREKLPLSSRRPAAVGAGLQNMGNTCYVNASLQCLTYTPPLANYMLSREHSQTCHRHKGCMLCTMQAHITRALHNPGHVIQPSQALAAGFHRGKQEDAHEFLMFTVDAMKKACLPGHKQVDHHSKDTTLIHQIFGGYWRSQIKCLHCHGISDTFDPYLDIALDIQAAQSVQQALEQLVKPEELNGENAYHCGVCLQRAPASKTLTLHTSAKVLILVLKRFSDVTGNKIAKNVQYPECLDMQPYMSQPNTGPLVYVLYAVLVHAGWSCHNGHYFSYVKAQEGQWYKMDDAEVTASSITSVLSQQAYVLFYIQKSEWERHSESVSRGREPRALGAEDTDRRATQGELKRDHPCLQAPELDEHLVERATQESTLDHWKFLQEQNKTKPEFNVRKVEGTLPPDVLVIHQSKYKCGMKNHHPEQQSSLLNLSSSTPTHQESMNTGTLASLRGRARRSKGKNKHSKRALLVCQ

Another data set has as its target Trypsin (Homo sapiens, UniProt P07477+P07478+P35030). Put plainly: Substrate activity at trypsin (unknown origin) by Michaelis-Menten plot analysis. Type of data set: ADME, protein assay. A digest of the protocol:
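Diarylcarbonate hydrolysis by chymotrypsin or trypsin measured across substrate concentrations; velocity versus substrate concentration fit for Km and kcat.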

Chain of Ubiquitin carboxyl-terminal hydrolase 7 (Homo sapiens) (Q93009 whole entry, looked up): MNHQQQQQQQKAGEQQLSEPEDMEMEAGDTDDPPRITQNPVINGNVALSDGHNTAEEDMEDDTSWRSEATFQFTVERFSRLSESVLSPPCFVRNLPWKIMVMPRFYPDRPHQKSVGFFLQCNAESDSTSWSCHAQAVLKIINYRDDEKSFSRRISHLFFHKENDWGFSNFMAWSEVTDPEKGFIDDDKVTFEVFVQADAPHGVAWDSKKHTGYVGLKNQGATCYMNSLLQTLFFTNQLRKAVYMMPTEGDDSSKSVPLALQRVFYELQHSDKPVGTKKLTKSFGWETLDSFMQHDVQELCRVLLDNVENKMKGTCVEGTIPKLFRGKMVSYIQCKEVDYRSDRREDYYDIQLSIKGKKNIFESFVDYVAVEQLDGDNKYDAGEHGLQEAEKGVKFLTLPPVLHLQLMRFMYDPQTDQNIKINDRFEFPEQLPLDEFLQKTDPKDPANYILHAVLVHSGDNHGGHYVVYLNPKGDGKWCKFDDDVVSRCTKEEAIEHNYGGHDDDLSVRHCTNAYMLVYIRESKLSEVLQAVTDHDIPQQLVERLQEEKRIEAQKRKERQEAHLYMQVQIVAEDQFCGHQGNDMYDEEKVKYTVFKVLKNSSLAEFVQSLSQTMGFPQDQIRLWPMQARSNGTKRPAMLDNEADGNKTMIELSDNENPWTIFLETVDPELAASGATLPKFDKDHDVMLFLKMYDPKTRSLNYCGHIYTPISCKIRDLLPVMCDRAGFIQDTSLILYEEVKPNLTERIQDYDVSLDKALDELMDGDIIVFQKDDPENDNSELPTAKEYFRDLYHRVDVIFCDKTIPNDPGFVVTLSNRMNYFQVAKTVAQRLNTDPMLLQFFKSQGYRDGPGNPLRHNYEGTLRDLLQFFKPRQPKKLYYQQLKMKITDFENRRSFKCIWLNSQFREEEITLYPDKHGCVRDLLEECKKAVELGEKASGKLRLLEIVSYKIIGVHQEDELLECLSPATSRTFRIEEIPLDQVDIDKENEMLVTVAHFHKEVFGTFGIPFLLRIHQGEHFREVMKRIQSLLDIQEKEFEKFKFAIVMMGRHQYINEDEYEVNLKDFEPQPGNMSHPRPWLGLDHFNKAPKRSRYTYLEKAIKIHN
Chain of Ubiquitin carboxyl-terminal hydrolase isozyme L1 (Homo sapiens) (P09936 whole entry, looked up): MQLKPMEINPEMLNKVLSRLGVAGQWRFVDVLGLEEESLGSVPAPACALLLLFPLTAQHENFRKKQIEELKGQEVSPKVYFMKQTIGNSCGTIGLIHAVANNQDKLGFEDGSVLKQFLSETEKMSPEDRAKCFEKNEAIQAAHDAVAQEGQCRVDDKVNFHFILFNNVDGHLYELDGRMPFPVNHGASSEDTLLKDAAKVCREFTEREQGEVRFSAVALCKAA

On to `NCc1ccc(OC(=O)Oc2ccc3ccccc3c2)cc1`, for which the inhibition result in data set [1], in [3], in [5], in data set [7] and in data set [9] was “inactive” each time. For the same compound, the inhibition entry in data set [2], in data set [4], in data set [8] and in [10] was “Active” throughout. For the same compound, the result (with MCF7; in data set [6]) was Active. Besides, the Activity entry in the data set on K562 is “Dose-dependent effect”. The Kcat on Trypsin came out at 0.02 s⁻¹. Further, the Michaelis constant (Km) at Trypsin (trypsin (isolated enzyme, unknown origin)) was 1 µM.

One may read the Km as the concentration of substrate that gives half-maximal velocity.
